In ChEMBL document CHEMBL1275556, “High prevalence of plasmid-mediated quinolone resistance genes qnr and aac(6')-Ib-cr in clinical isolates of Enterobacteriaceae from nine teaching hospitals in China” (2008):
In brackets after ≈: the same amount, converted by molar mass.

How the values were obtained:
Enterobacter cloacae [1] = assay: Antimicrobial activity against aac(6')-Ib-cr-negative Enterobacter cloacae FJ67T harboring qnrS gene by agar dilution method; type: functional
Klebsiella pneumoniae [2] = assay: Antimicrobial activity against aac(6')-Ib-cr-positive Klebsiella pneumoniae SY26T harboring wild-type GyrA, ParC, GyrB and qnrB genes by agar dilution method; type: functional
Summary of the method: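 Transconjugants were made by conjugating a qnr/aac(6')-Ib-cr donor with azide-resistant E. coli J53. MICs were read by CLSI agar dilution (M7-A7) and interpreted per M100-S17.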

Citrobacter freundii [3] = assay: Antimicrobial activity against aac(6')-Ib-cr-positive Citrobacter freundii JN1 harboring GyrA T83I, ParC S80I mutant, wild-type GyrB and qnrA genes by agar dilution method; type: functional
Summary of the method: (§1)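 MICs were determined by the CLSI agar dilution method (M7-A7) and interpreted against CLSI M100-S17 breakpoints.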

Citrobacter freundii [4] = assay: Antimicrobial activity against aac(6')-Ib-cr-positive Citrobacter freundii TJ15 harboring GyrA T83I, ParC S80I mutant, wild-type GyrB, qnrB genes by agar dilution method; type: functional; summary of the method: as §1
Enterobacter cloacae [5] = assay: Antimicrobial activity against aac(6')-Ib-cr-positive Enterobacter cloacae FJ63T harboring qnrS gene by agar dilution method; type: functional
Klebsiella pneumoniae [6] = assay: Antimicrobial activity against aac(6')-Ib-cr-positive Klebsiella pneumoniae WH99 harboring wild-type GyrA, ParC, GyrB and qnrB genes by agar dilution method; type: functional
Summary of the method: (§2)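 MICs were determined on clinical isolates by CLSI agar dilution (M7-A7) and interpreted against CLSI M100-S17 breakpoints.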

Escherichia coli [7] = assay: Antimicrobial activity against aac(6')-Ib-cr-positive Escherichia coli FJ3 harboring GyrA S83L, ParC S80R mutant, wild-type GyrB and qnrB genes by agar dilution method; type: functional; summary of the method: as §1
Citrobacter freundii [8] = assay: Antimicrobial activity against aac(6')-Ib-cr-positive Citrobacter freundii JS33 harboring GyrA T83I mutant, wild-type ParC, GyrB, qnrA and qnrB genes by agar dilution method; type: functional; summary of the method: as §1
Escherichia coli [9] = assay: Antimicrobial activity against aac(6')-Ib-cr-negative Escherichia coli PU12 harboring GyrA S83L mutant, wild-type GyrB, ParC and qnrS genes by agar dilution method; type: functional; summary of the method: as §1
Enterobacter cloacae [10] = assay: Antimicrobial activity against aac(6')-Ib-cr-negative Enterobacter cloacae GZ47 harboring qnrB and qnrS genes by agar dilution method; type: functional
Klebsiella pneumoniae [11] = assay: Antimicrobial activity against aac(6')-Ib-cr-negative Klebsiella pneumoniae SY22T harboring qnrS gene by agar dilution method; type: functional; summary of the method: as §1
Citrobacter freundii [12] = assay: Antimicrobial activity against aac(6')-Ib-cr-negative Citrobacter freundii JN64T harboring qnrA gene by agar dilution method; type: functional; summary of the method: as §1
Citrobacter freundii [13] = assay: Antimicrobial activity against aac(6')-Ib-cr-negative Citrobacter freundii JN64 harboring GyrA T83I, wild-type ParC, GyrB and qnrA genes by agar dilution method; type: functional; summary of the method: as §1
Klebsiella pneumoniae [14] = assay: Antimicrobial activity against aac(6')-Ib-cr-positive Klebsiella pneumoniae GZ40 harboring GyrA S83I, ParC S80I mutant, wild-type GyrB and qnrB genes by agar dilution method; type: functional; summary of the method: as §1
Enterobacter cloacae [15] = assay: Antimicrobial activity against aac(6')-Ib-cr-negative Enterobacter cloacae FJ61 harboring GyrA S83I, GyrA D87A, ParC S80I mutant, wild-type GyrB and qnrS genes by agar dilution method; type: functional
Klebsiella pneumoniae [16] = assay: Antimicrobial activity against aac(6')-Ib-cr-positive Klebsiella pneumoniae JN41T harboring qnrB gene by agar dilution method; type: functional
Summary of the method: (§3)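 Transconjugants were made by conjugating a qnr/aac(6')-Ib-cr donor with azide-resistant E. coli J53. Selection used Trypticase soy agar with sodium azide 150 µg/ml and sulfamethoxazole 180 µg/ml. […] MICs were read by CLSI agar dilution (M7-A7) and interpreted per M100-S17.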

Citrobacter freundii [17] = assay: Antimicrobial activity against aac(6')-Ib-cr-positive Citrobacter freundii PU55 harboring GyrA T83I, ParC S80I mutant, wild-type GyrB, qnrA genes by agar dilution method; type: functional; summary of the method: as §1
Escherichia coli [18] = assay: Antimicrobial activity against aac(6')-Ib-cr-negative Escherichia coli PU12T harboring wild-type GyrA, GyrB, ParC and qnrS genes by agar dilution method; type: functional; summary of the method: as §1
Enterobacter cloacae [19] = assay: Antimicrobial activity against aac(6')-Ib-cr-negative Enterobacter cloacae GZ51 harboring qnrA gene by agar dilution method; type: functional
Klebsiella pneumoniae [20] = assay: Antimicrobial activity against aac(6')-Ib-cr-positive Klebsiella pneumoniae JN41 harboring GyrA S83I, ParC S80I mutant, wild-type GyrB and qnrB genes by agar dilution method; type: functional; summary of the method: as §2
Klebsiella pneumoniae [21] = assay: Antimicrobial activity against aac(6')-Ib-cr-positive Klebsiella pneumoniae WH99T harboring qnrB gene by agar dilution method; type: functional; summary of the method: as §3
Enterobacter cloacae [22] = assay: Antimicrobial activity against aac(6')-Ib-cr-negative Enterobacter cloacae SH39 harboring GyrA S83I, ParC S80I mutant, wild-type GyrB and qnrA genes by agar dilution method; type: functional
Enterobacter cloacae [23] = assay: Antimicrobial activity against aac(6')-Ib-cr-positive Enterobacter cloacae FJ63 harboring GyrA S83I, GyrA D87A, ParC S80I mutant, wild-type GyrB and qnrS genes by agar dilution method; type: functional
Klebsiella pneumoniae [24] = assay: Antimicrobial activity against aac(6')-Ib-cr-positive Klebsiella pneumoniae JN132T harboring qnrB gene by agar dilution method; type: functional; summary of the method: as §3
Enterobacter cloacae [25] = assay: Antimicrobial activity against aac(6')-Ib-cr-negative Enterobacter cloacae GZ51T harboring qnrA gene by agar dilution method; type: functional
Citrobacter freundii [26] = assay: Antimicrobial activity against aac(6')-Ib-cr-positive Citrobacter freundii TJ15T harboring wild-type GyrA, ParC, GyrB genes by agar dilution method; type: functional; summary of the method: as §1
Enterobacter cloacae [27] = assay: Antimicrobial activity against aac(6')-Ib-cr-negative Enterobacter cloacae FJ67 harboring […] and qnrS genes by agar dilution method; type: functional
Enterobacter cloacae [28] = assay: Antimicrobial activity against aac(6')-Ib-cr-negative Enterobacter cloacae GZ47T harboring qnrB gene by agar dilution method; type: functional
Klebsiella pneumoniae [29] = assay: Antimicrobial activity against aac(6')-Ib-cr-negative Klebsiella pneumoniae SY22 harboring GyrA S83I, ParC S80I mutant, wild-type GyrB and qnrS genes by agar dilution method; type: functional; summary of the method: as §1
Enterobacter cloacae [30] = assay: Antimicrobial activity against aac(6')-Ib-cr-negative Enterobacter cloacae WH42 harboring wild-type GyrA, ParC, GyrB and qnrA genes by agar dilution method; type: functional
Citrobacter freundii [31] = assay: Antimicrobial activity against aac(6')-Ib-cr-positive Citrobacter freundii JN1T by agar dilution method; type: functional; summary of the method: as §1
Enterobacter cloacae [32] = assay: Antimicrobial activity against aac(6')-Ib-cr-negative Enterobacter cloacae WH42T harboring qnrA gene by agar dilution method; type: functional
Escherichia coli [33] = assay: Antimicrobial activity against aac(6')-Ib-cr-positive Escherichia coli FJ3T harboring wild-type GyrA, ParC, GyrB and qnrB genes by agar dilution method
Klebsiella pneumoniae [34] = assay: Antimicrobial activity against aac(6')-Ib-cr-positive Klebsiella pneumoniae JN132 harboring GyrA S83I, ParC S80I mutant, wild-type GyrB and qnrB genes by agar dilution method; type: functional; summary of the method: as §2
Klebsiella pneumoniae [35] = assay: Antimicrobial activity against aac(6')-Ib-cr-positive Klebsiella pneumoniae SY26 harboring GyrA S83I, ParC S80I mutant, wild-type GyrB and qnrB genes by agar dilution method; type: functional; summary of the method: as §2
Enterobacter cloacae [36] = assay: Antimicrobial activity against aac(6')-Ib-cr-negative Enterobacter cloacae SH39T harboring qnrA gene by agar dilution method; type: functional
Citrobacter freundii [37] = assay: Antimicrobial activity against aac(6')-Ib-cr-positive Citrobacter freundii JS33T harboring qnrA gene by agar dilution method; type: functional; summary of the method: as §1
Enterobacter cloacae [38] = assay: Antimicrobial activity against aac(6')-Ib-cr-negative Enterobacter cloacae FJ61T harboring qnrS gene by agar dilution method; type: functional

Row | Compound | MIC (Enterobacter cloacae [1]) | MIC (Klebsiella pneumoniae [2]) | MIC (Citrobacter freundii [3]) | MIC (Citrobacter freundii [4]) | MIC (Enterobacter cloacae [5]) | MIC (Klebsiella pneumoniae [6]) | MIC (Escherichia coli [7]) | MIC (Citrobacter freundii [8]) | MIC (Escherichia coli [9]) | MIC (Enterobacter cloacae [10]) | MIC (Klebsiella pneumoniae [11]) | MIC (Citrobacter freundii [12]) | MIC (Citrobacter freundii [13]) | MIC (Klebsiella pneumoniae [14]) | MIC (Enterobacter cloacae [15]) | MIC (Klebsiella pneumoniae [16]) | MIC (Citrobacter freundii [17]) | MIC (Escherichia coli [18]) | MIC (Enterobacter cloacae [19]) | MIC (Klebsiella pneumoniae [20]) | further results
1 | CC(C)(O/N=C(\C(=O)N[C@@H]1C(=O)N2C(C(=O)[O-])=C(C[n+]3ccccc3)CS[C@H]12)c1csc(N)n1)C(=O)O [CEFTAZIDIME] | 4 µg/mL (≈ 7.32 µM) | 16 µg/mL (≈ 29.3 µM) | 64 µg/mL (≈ 117 µM) | 4 µg/mL (≈ 7.32 µM) | 4 µg/mL (≈ 7.32 µM) | 16 µg/mL (≈ 29.3 µM) | 4 µg/mL (≈ 7.32 µM) | 16 µg/mL (≈ 29.3 µM) | 4 µg/mL (≈ 7.32 µM) | 128 µg/mL (≈ 234 µM) | 1 µg/mL (≈ 1.83 µM) | 2 µg/mL (≈ 3.66 µM) | 64 µg/mL (≈ 117 µM) | 256 µg/mL (≈ 468 µM) | 16 µg/mL (≈ 29.3 µM) | 1 µg/mL (≈ 1.83 µM) | 64 µg/mL (≈ 117 µM) | 1 µg/mL (≈ 1.83 µM) | 64 µg/mL (≈ 117 µM) | 2 µg/mL (≈ 3.66 µM) | MIC (Klebsiella pneumoniae [21]): 4 µg/mL (≈ 7.32 µM); MIC (Enterobacter cloacae [22]): 2 µg/mL (≈ 3.66 µM); MIC (Enterobacter cloacae [23]): 128 µg/mL (≈ 234 µM); MIC (Klebsiella pneumoniae [24]): 32 µg/mL (≈ 58.5 µM); MIC (Enterobacter cloacae [25]): 32 µg/mL (≈ 58.5 µM); MIC (Citrobacter freundii [26]): 2 µg/mL (≈ 3.66 µM); MIC (Enterobacter cloacae [27]): 4 µg/mL (≈ 7.32 µM); MIC (Enterobacter cloacae [28]): 2 µg/mL (≈ 3.66 µM); MIC (Klebsiella pneumoniae [29]): 4 µg/mL (≈ 7.32 µM); MIC (Enterobacter cloacae [30]): 256 µg/mL (≈ 468 µM); MIC (Citrobacter freundii [31]): 1 µg/mL (≈ 1.83 µM); MIC (Enterobacter cloacae [32]): 16 µg/mL (≈ 29.3 µM); MIC (Escherichia coli [33]): 2 µg/mL (≈ 3.66 µM); MIC (Klebsiella pneumoniae [34]): 32 µg/mL (≈ 58.5 µM); MIC (Klebsiella pneumoniae [35]): 256 µg/mL (≈ 468 µM)
2 | GENTAMICIN | 1 µg/mL | > 256 µg/mL | 1 µg/mL | 256 µg/mL | > 256 µg/mL | 128 µg/mL | 128 µg/mL | 64 µg/mL | 2 µg/mL | 256 µg/mL | 32 µg/mL | > 256 µg/mL | > 256 µg/mL | 1 µg/mL | 128 µg/mL | 1 µg/mL | 1 µg/mL | 1 µg/mL | > 256 µg/mL | 1 µg/mL | MIC (Enterobacter cloacae [36]): 4 µg/mL; MIC (Klebsiella pneumoniae [21]): 128 µg/mL; MIC (Enterobacter cloacae [22]): 8 µg/mL; MIC (Enterobacter cloacae [23]): > 256 µg/mL; MIC (Klebsiella pneumoniae [24]): > 256 µg/mL; MIC (Enterobacter cloacae [25]): > 256 µg/mL; MIC (Citrobacter freundii [26]): 1 µg/mL; MIC (Citrobacter freundii [37]): 16 µg/mL; MIC (Enterobacter cloacae [38]): 1 µg/mL; MIC (Enterobacter cloacae [27]): 2 µg/mL; MIC (Enterobacter cloacae [28]): 128 µg/mL; MIC (Klebsiella pneumoniae [29]): 128 µg/mL; MIC (Enterobacter cloacae [30]): 16 µg/mL; MIC (Citrobacter freundii [31]): 1 µg/mL; MIC (Enterobacter cloacae [32]): 8 µg/mL; MIC (Klebsiella pneumoniae [34]): > 256 µg/mL; MIC (Klebsiella pneumoniae [35]): > 256 µg/mL
